Laboratory results published in publication PMC4727981 (Archives of biochemistry and biophysics, 2015).
Several values for one entry are separate records, joined by “and”; a condition that tells them apart may be missing. Equal entries are not always repeated. Where two headings read alike, the source gives them in different places.

Columns and labels:
human KIAA1363 [1] = target: T1, human KIAA1363 (Homo sapiens, UniProt Q6PIU2); assay type: biochemical; details: data not shown
T1 sequence (Q6PIU2 1-416 isoform Q6PIU2-2): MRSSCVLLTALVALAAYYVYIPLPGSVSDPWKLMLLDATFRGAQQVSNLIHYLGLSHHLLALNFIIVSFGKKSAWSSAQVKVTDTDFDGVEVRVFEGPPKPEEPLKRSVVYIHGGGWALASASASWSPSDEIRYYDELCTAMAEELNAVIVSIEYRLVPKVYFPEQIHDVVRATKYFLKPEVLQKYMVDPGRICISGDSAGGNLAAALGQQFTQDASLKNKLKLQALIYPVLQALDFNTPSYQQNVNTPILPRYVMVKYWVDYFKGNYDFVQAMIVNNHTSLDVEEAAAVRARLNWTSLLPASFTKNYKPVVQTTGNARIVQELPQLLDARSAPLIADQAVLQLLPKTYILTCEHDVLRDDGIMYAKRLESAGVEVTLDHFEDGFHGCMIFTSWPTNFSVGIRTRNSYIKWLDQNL

human KIAA1363 [2] = target: T1, human KIAA1363; assay type: biochemical; details: for kreact (calculated reactivation rate constant): calculated with Eqn. 7 / kinact ratio
human CES1 = target: T2, human CES1 (Homo sapiens, UniProt P23141); assay type: biochemical; details: for kinact/Ki (bimolecular rate constant): linear fit
T2 sequence (P23141 18-566 isoform P23141-3 limits assumed): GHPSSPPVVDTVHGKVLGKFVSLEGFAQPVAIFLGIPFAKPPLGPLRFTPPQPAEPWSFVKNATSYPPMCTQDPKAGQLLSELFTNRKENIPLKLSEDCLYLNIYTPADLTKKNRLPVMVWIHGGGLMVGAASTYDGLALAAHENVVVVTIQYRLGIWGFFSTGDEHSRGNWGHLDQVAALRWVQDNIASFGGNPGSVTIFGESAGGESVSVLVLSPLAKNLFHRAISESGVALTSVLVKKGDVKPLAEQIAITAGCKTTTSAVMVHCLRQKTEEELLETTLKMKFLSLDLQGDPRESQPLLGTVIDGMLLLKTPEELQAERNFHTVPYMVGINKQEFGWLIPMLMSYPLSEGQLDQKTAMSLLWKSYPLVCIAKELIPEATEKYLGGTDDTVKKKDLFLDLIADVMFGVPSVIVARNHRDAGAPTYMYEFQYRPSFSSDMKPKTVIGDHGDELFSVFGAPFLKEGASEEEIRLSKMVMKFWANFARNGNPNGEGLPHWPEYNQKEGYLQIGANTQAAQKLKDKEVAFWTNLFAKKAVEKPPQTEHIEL
Procedure, shortened: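 Oxon at various concentrations plus 4-MUBA (250 μM) prewarmed 5 min at 37°C. Lysate (0.1 mg/ml final) then starts the reaction. 4-Methylumbelliferone fluorescence ([…]) is followed 45 min, with the mock-lysate signal subtracted. Curves are fit to a single exponential without reactivation to give kobs per concentration. Ki′ is substrate-corrected (Km 227 μM).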

human KIAA1363 [3] = target: T1, human KIAA1363; experiment: Reactivation of oxon-inhibited KIAA1363 activity after 100-fold dilution; assay type: biochemical; details: CPO 1 μM 15 min, diluted 100-fold, up to 60 min at 37°C
Procedure, shortened: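 KIAA1363-transfected COS-7 lysate (1 mg/ml protein, 50 mM Tris-HCl pH 7.4) preincubated 15 min at 37°C with 1 μM oxon in ethanol (2% v/v), or ethanol alone as control. Reactions are diluted 1:100 in the same buffer and incubated 60 min at 37°C. Aliquots are taken every 10 min to assay residual 4-MUBA hydrolysis by fluorescence.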

recombinant CES1 = recombinant CES1 ref 7; cited from earlier work
recombinant PON1^Q192 = recombinant PON1^Q192 ref 30; cited from earlier work
recombinant PON1^R192 = recombinant PON1^R192 ref 30; cited from earlier work
[4] = system: KIAA1363 in mouse brain membranes; details: cited from earlier work
[5] = system: KIAA1363 in mouse brain membranes; details: 1 nM [3H]-CPO, cited from earlier work
[6] = means of 2–4 independent experiments

CCCCCCCC/C=C\CCCCCCCC(=O)O[C@H]1CC[C@@]2(C)C(=CC[C@H]3[C@@H]4CC[C@H]([C@H](C)CCCC(C)C)[C@@]4(C)CC[C@@H]32)C1 [cholesteryl oleate]
hydrolysis by KIAA1363 (human KIAA1363 [1]): could not detect any activity

CCOP(=O)(OCC)Oc1ccc([N+](=O)[O-])cc1 [PO, O,O′-diethyl p-nitrophenyl phosphate]
kinact, fold lower than kinact for CPO (human KIAA1363 [2]): 7.5 fold | kinact/Ki (corrected bimolecular rate constant) (human KIAA1363 [2]): 0.4 × 10^6 s^−1M^−1 | ratio kinact/kreact (phosphorylation/dephosphorylation) (human KIAA1363 [2]): 3.4 | kreact (calculated reactivation rate constant) (human KIAA1363 [2]): 0.0003 s⁻¹ | kinact (human KIAA1363 [2]; [6]): 0.00092 s⁻¹ | kinact/Ki (bimolecular rate constant) (human CES1): 1.5 × 10^6 s^−1M^−1

CCCCCCCC/C=C\CCCCCCCC(=O)Oc1ccc2c(C)cc(=O)oc2c1 [4-methylumbelliferyl oleate]
hydrolysis by KIAA1363 (human KIAA1363 [1]): could not detect any activity

CCOP(=O)(OCC)Oc1nc(Cl)c(Cl)cc1Cl [CPO, O,O′-Diethyl 3,5,6-trichloro-2-pyridyl phosphate]
corrected kinact/Ki, fold higher than for PO (human KIAA1363 [2]): ~ 10 fold | kinact/Ki (corrected bimolecular rate constant) (human KIAA1363 [2]): 4.4(±0.4) × 10^6 s^−1M^−1 | ratio kinact/kreact (phosphorylation/dephosphorylation) (human KIAA1363 [2]): 16 | kreact (calculated reactivation rate constant) (human KIAA1363 [2]): 0.0004 s⁻¹ and 0.00043 ± 0.00019 s⁻¹ | kinact (human KIAA1363 [2]; [6]): 0.0069 ± 0.0007 s⁻¹ | kinact (human KIAA1363 [2]; representative graph Fig. 6A): 0.0062 s⁻¹ | kinact/Ki (bimolecular rate constant) (human CES1): 6.7(±4.2) × 10^6 s^−1M^−1 | kinact/Ki (human CES1; representative graph Fig. 6B, assuming Ki ≫ [I]): 2.5 × 10^6 s^−1M^−1 | kreact determined by dilution approach (human KIAA1363 [3]): 0.00038 s⁻¹ | kinact/Ki (recombinant CES1): ~ 10^7 s^−1M^−1 | catalytic efficiency for hydrolysis of CPO (recombinant PON1^Q192): 90000 M⁻¹ s⁻¹ | catalytic efficiency for hydrolysis of CPO (recombinant PON1^R192): 150000 M⁻¹ s⁻¹ | hydrolysis (turnover) of CPO by KIAA1363 ([4]; 1 nM CPO, 60 min ref 9): 100% | hydrolysis of CPO by KIAA1363 ([4]; 60 min incubation ref 9): hydrolyzed completely | hydrolysis of 1 nM [3H]-CPO by brain membranes from wildtype mice ([4]; 60 min incubation ref 10): completely hydrolyzed | added CPO covalently bound to KIAA1363 ([5]; 5 min ref 10): 48 mol % | added CPO present as diethylphosphoryl (non-aged) adduct ([5]; 5 min ref 10): 44 mol % | added CPO present as monoethylphosphoryl (aged) adduct ([5]; 5 min ref 10): 4 mol % | CPO completely hydrolyzed to trichloropyridinol and diethylphosphate ([5]; 60 min ref 10): 75 mol % | added CPO as covalent phosphoryl adduct on KIAA1363 ([5]; 60 min ref 10): 25 mol % | added CPO present as diethylphosphoryl adduct ([5]; 60 min ref 10): 13 mol % | added CPO present as monoethylphosphoryl adduct ([5]; 60 min ref 10): 12 mol %
